# High-throughput results: PubChem BioAssay, several laboratories
# Shown are actives, neighbours in structure and some others; about 1.8% of the full set was active somewhere.
# CAL PDZ FP-1: untagged CAL PDZ binding inhibitors, primary screen, biochemical, fluorescence polarization, HTS. purified CAL PDZ, TMR-peptide fluorescence polarization, 1 h. inhibition, % at 24.9 µM. actives 0.92% (n = 300,000);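 active = mean inhibition of at least 30% with at least half of replicates also reaching 30%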;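 note: 0% = DMSO neutral control and 100% = excess unlabeled competitor peptide PRC23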
# ARNT TACC3 PPI: disruptors of ARNT/TACC3 protein interaction, primary screen, biochemical, AlphaScreen, single concentration; inhibition, % at 9.99 µM; AlphaScreen His-ARNT PAS-B/GST-TACC3 binding, luminescence; TACC3 fragment carries E629A point mutation; Transforming acidic coiled-coil-containing protein 3 (Homo sapiens), Q9Y6A5; actives 0.66% (n = 390,000);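 active = mean inhibition of replicates at least 50% and at least half of replicates each reaching 50%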;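 note: 0% = complete ARNT plus TACC3 wells and 100% = ARNT alone without TACC3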
# DDE Tn6 FP inh: inhibitors of Tn6 peptide binding to fibrin DD(E), primary screen, biochemical, fluorescence polarization, human fibrin, Tn6 probe; Fibrin DD(E) TRITC-Tn6 fluorescence polarization displacement; inhibition, % at 8.3 µM; actives 0.21% (n = 370,000); AID 720509, 2013;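 active = inhibition above a per-campaign cutoff: mean of compounds within control limits plus 3 SD, cut at about 15% in these data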;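 note: 0% = median of all compound wells on the plate and 100% = blocking peptide control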
# CAL PDZ FP-2: CAL PDZ peptide-binding inhibitors, primary screen, biochemical, fluorescence polarization, Cer-tagged CAL PDZ, HTS | actives 0.02% (n = 330,000) | purified CAL PDZ, TMR-peptide fluorescence polarization, 1 h | Golgi-associated PDZ and coiled-coil motif-containing protein (Homo sapiens), Q9HD26 | inhibition, % at 20 µM | AID 504414, 2011;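 active = highest replicate inhibition of at least 40%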;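 note: plate controls were DMSO neutral control wells for no effect and unlabeled competitor peptide control wells for full effect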
#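 Test system: tagged CAL PDZ domain / Buffer or medium: sodium phosphate/NaCl buffer pH 7.4 with TCEP, IgG, Thesit / Reagent: TMR-labelled reporter peptide T*-PRC34 bound in PDZ groove / Compound dosing: single point, 20 µM / Schedule: 1 h incubation at room temperature before polarization reading / Technique: fluorescence polarization (mP) / Benchmarks: unlabelled peptide, DMSO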
# Tn7 DDE FP: inhibitors of Tn7 peptide binding to fibrin DD(E), primary screen, biochemical, fluorescence polarization, human fibrin, Tn7 probe | AID 720508, 2013 | actives 0.13% (n = 370,000) | Fibrinogen beta chain (Homo sapiens), P02675 | FP displacement of FITC-Tn7 peptide from fibrin DD(E); 0% = median of compound wells per plate | inhibition, % at 8.3 µM;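 active = inhibition above the mean of compounds falling within the control limits plus 3 SD of them, cut at about 14% in these data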;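 note: 0% = plate median of compound wells and 100% = 10 µM Aha-Tn7 peptide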
#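 Measure: % inhibition scaled between sample-field median and high-control FP; Test system: human fibrin DD(E); Quantity: 2 µM final DD(E) protein; Doses: one dose, 8.3 µM nominal; Schedule: compound with protein 10 min, then 3 h after probe, room temperature; Detection: fluorescence polarization; Medium: Tris buffer with calcium and detergent, pH 7.8.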
# GRK2 inh: compounds blocking aptamer binding on GRK2 – biochemical, human GRK2, bead flow cytometry, HTS, primary screen | Beta-adrenergic receptor kinase 1 (Homo sapiens), P25098 | FAM-aptamer displacement from GRK2 | inhibition of aptamer binding, % at 10 µM | actives 0.59% (n = 330,000);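 active = inhibition of aptamer binding above 40%, roughly 3 SD of noise, on plates passing a quality check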;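 note: median bead fluorescence of bound FAM aptamer so fluorescent compounds give negative values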
# AlphaScreen ctr: AlphaScreen signal interference compounds, dose response, artefact control for ARNT-TACC3 interaction inhibitor project, biochemical, luminescence, cherry-pick; shares compounds with ARNT TACC3 PPI; His-ARNT PASB-GST AlphaScreen artifact counter-screen; AC50, µM (titrated, usually from 68 µM), inactives show top-dose activity change, negative = signal decrease; actives 50% (n = 1,200); AID 651705, 2012;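 active = every separate test run was called active for a drop in luminescence, with AC50 within twice the top valid dose, actives reach about 71 µM in these data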
# * hit, by the source's call; nt = no result given; + = active, no number; [ ] = dose if it differs, or a comment.
SMILES,CAL PDZ FP-1,ARNT TACC3 PPI,DDE Tn6 FP inh,CAL PDZ FP-2,Tn7 DDE FP,GRK2 inh,AlphaScreen ctr
COc1ccc(/C=C/C(=O)OCC(=O)c2ccc[nH]2)cc1,-5,nt,4,-1,3,3,nt
O=C(NCCCO)c1cc(-c2ccccc2)on1,nt,nt,nt,nt,nt,nt,-2%[38 µM]
Cc1ccc(C(=O)Nc2cccc(C(=O)N/N=C/c3ccc(O)cc3)c2)cc1,nt,31*,2,-2,2,0,-30%
O=C(CCN1C(=O)c2cccnc2C1=O)NC1CCCCCC1,-2,59*,4,-1,-3,0,-13%
N#CC1=C2CCCCC2(O)NC1=O (stereo not drawn),nt,nt,-8,nt,-1,nt,nt
CN1CCN(C(=O)C[C@@H]2C[C@@H]3c4cc(NC(=O)CC5CC5)ccc4O[C@@H]3[C@@H](CO)O2)CC1,nt,-30,nt,nt,nt,nt,nt
Cc1ccc(C)c(NC(=O)CS(=O)(=O)c2c[nH]c3ccccc23)c1,1,-3,-6,nt,-2,0,nt
CS(=O)(=O)c1cccc(C(=O)Nc2nnc(C3=COCCO3)o2)c1,0,59*,5,0,3,3,-15%
CCOc1cc(/C=C2\SC(=N)N(c3nccs3)C2=O)ccc1OCCN1CCOCC1,-3,51*,-7,-3,-3,1,70µM*
COc1ccc(C2C(C#N)=C(N)Oc3n[nH]c(-c4ccccn4)c32)c(OC)c1OC (stereo not drawn),-4,60*,4,0,-8,3,-20%
O=S(=O)(c1ccccc1)c1nc(-c2ccco2)oc1Nc1ccccc1,6,+,0,0,-6,0,62µM*
O=C(O)C[C@@H]1C[C@H]2c3cc(NC(=O)NC4CCCCC4)ccc3O[C@H]2[C@H](CO)O1,nt,-3,nt,nt,nt,nt,nt
Cc1noc(C)c1S(=O)(=O)Nc1ccc2c(c1)CC(=O)N([C@@H](C)CO)C[C@H](C)[C@@H](CN(C)Cc1ccc(C(=O)O)cc1)O2,nt,-9,nt,nt,nt,nt,nt
Cc1cccc(CSc2cccc3cccnc23)c1,-6,62*,-5,-1,1,1,13µM*
COCc1cc(CN2CCN(C)CC2)c(O)c2ncccc12,-1,67*,12,0,2,0,10µM*
C[C@H](CO)N1C[C@H](C)[C@@H](CN(C)Cc2ccc(C(F)(F)F)cc2)Oc2ccc(NC(=O)CCCN(C)C)cc2CC1=O,nt,11,nt,nt,nt,nt,nt
CC1CCN(S(=O)(=O)c2ccc(C(=O)Nc3ncccc3O)cc2)CC1,-8,-7,-5,-2,7,4,nt
O=C(COC(=O)c1ccc([N+](=O)[O-])o1)Nc1ccc(F)cc1,-2,+,6,1,4,10,-5%
COc1cc2c(cc1OC)C(Cc1ccccc1[N+](=O)[O-])=NCC2,-4,39*,1,-1,1,nt,-10%
Oc1ccccc1C=NNC(=S)NC1CC2C=CC1C2 (stereo not drawn),nt,nt,0,nt,6,nt,nt
Cc1cnc(NC(=O)c2cc(S(=O)(=O)N(C)C)ccc2N2CCCC2)s1,nt,nt,-6,nt,-3,0,nt
O=S(=O)(NC1CCN(Cc2ccc(OCCO)cc2)CC1)c1cccc2cccnc12,nt,113*,nt,nt,nt,nt,25µM*
CCC(=O)NC(c1ccc(N(C)C)cc1)c1c(O)ccc2ccccc12 (stereo not drawn),-3,38*,-1,0,6,4,54µM*
